Reference: ChEMBL document CHEMBL5678808, “Human target validation of phosphoinositide 3-kinase (PI3K)β: effects on platelets and insulin sensitivity, using AZD6482 a novel PI3Kβ inhibitor” (J Thromb Haemost, 2012)
Calls of active or inactive are those of the source. The calls are words filed in the database; no cut-off is given here.

Key:
[1] = target: Proto-oncogene tyrosine-protein kinase LCK (Mus musculus) (UniProt P06240); experiment: Inhibition of mouse LCK at 10 uM relative to control
[2] = target: Serine/threonine-protein kinase Nek6 (Homo sapiens) (UniProt Q9HC98); experiment: Inhibition of human NEK6 at 10 uM relative to control
[3] = target: Tyrosine-protein kinase CSK (Homo sapiens, UniProt P41240); experiment: Inhibition of human CSK
Sequence of Tyrosine-protein kinase CSK (P41240 whole entry): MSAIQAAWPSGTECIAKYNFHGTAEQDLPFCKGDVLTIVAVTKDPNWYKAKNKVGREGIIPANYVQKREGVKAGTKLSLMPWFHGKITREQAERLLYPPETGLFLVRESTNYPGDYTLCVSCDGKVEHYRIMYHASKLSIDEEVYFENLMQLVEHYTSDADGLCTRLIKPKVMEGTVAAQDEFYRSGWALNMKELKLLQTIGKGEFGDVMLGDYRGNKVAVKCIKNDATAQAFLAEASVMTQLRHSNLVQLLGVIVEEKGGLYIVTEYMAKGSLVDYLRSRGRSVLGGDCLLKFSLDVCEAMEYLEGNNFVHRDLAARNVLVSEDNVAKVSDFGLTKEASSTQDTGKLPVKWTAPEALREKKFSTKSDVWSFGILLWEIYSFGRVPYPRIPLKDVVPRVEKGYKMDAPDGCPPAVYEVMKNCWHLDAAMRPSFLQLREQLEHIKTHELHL

[4] = Toxicity in Sprague-Dawley rat assessed as change in blood pressure at 6000 ug/kg, iv for 2 mins followed by 300 ug/kg/min, iv for 28 mins; format: organism-based; conditions: in vivo, 6 mg/kg, 0.5 h, time 30 min
Method in brief: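 Blood pressure was monitored in anesthetized rats during hyperinsulinemic–euglycemic clamps. There was an initial control period, then i.v. drug at 1000 μg kg−1 + 50 μg kg min−1 or 6000 μg kg−1 + 300 μg kg min−1. Heart rate was also recorded.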

[5] = target: Calcium/calmodulin-dependent protein kinase kinase 2 (Homo sapiens) (UniProt Q96RR4); experiment: Inhibition of human CAMKKbeta at 10 uM relative to control
Sequence of Calcium/calmodulin-dependent protein kinase kinase 2 (Homo sapiens) (Q96RR4 2-588 limits assumed): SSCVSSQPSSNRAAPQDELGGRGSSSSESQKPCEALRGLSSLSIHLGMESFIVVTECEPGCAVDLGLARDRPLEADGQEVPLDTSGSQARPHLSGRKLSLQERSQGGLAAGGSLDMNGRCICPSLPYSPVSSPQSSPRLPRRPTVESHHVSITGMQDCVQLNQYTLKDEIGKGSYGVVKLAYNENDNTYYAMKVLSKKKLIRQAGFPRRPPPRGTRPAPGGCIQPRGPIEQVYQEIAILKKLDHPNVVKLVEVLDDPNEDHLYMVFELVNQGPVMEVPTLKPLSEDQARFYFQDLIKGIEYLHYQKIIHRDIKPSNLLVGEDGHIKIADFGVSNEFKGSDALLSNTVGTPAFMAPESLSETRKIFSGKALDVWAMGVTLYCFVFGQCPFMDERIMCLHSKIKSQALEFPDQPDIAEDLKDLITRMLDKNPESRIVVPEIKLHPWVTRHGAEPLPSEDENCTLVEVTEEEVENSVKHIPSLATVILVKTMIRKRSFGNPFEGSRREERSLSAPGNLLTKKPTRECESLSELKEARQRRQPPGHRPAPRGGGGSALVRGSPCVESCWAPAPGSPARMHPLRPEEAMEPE

[6] = target: Dual specificity mitogen-activated protein kinase kinase 1 (Homo sapiens) (UniProt Q02750); experiment: Inhibition of mitogen activated protein kinase kinase 1 (unknown origin) at 10 uM relative to control
[7] = Clearance in human at 0.9 to 455.8 mg, iv administered for 3 hrs via infusion by LC-MS/MS analysis; format: ADME, organism-based; conditions: in vivo, dose 0.9-455.8 mg
Method in brief: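 Randomized, double-blind, placebo-controlled single ascending-dose study in healthy male volunteers aged 18–36. Each subject received a 3-h i.v. infusion (0.9–455.8 mg). Plasma levels were measured by protein precipitation and LC-MS/MS (LLOQ 0.005 μm), with non-compartmental PK analysis. Half-life was calculated only for the four highest dose groups. The 3-h sample was taken as Css.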

Rattus norvegicus [8] = experiment: (§1) Insulin sensitizing activity in Sprague-Dawley rat hyperinsulinemic-euglycemic glucose clamp model assessed as basal glucose level during infusion of human insulin at 1000 ug/kg/min, iv for 2 mins followed by 50 ug/kg/min, iv for 28 mins by colorimetry (reference value: 8.1 +/- 0.7 mM); format: functional; conditions: time 30 min, 0.5 h
Method in brief: (§2)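 Anesthetized rats; hyperinsulinemic–euglycemic clamp with human insulin infused. A baseline clamp (Clamp1) was followed by a second clamp (Clamp2) with vehicle or drug i.v. The drug was given as a low dose (1000 μg kg−1 + 50 μg kg min−1) or a high dose (6000 μg kg−1 + 300 μg kg min−1). Steady-state glucose infusion rate for euglycemia was recorded, with plasma glucose, human insulin and total insulin; mean ± SEM, n = 4–5/group.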

[9] = target: MAP/microtubule affinity-regulating kinase 3 (Homo sapiens) (UniProt P27448); experiment: Inhibition of human MARK3 at 10 uM relative to control
Sequence of MAP/microtubule affinity-regulating kinase 3 (Homo sapiens) (P27448 whole entry, looked up): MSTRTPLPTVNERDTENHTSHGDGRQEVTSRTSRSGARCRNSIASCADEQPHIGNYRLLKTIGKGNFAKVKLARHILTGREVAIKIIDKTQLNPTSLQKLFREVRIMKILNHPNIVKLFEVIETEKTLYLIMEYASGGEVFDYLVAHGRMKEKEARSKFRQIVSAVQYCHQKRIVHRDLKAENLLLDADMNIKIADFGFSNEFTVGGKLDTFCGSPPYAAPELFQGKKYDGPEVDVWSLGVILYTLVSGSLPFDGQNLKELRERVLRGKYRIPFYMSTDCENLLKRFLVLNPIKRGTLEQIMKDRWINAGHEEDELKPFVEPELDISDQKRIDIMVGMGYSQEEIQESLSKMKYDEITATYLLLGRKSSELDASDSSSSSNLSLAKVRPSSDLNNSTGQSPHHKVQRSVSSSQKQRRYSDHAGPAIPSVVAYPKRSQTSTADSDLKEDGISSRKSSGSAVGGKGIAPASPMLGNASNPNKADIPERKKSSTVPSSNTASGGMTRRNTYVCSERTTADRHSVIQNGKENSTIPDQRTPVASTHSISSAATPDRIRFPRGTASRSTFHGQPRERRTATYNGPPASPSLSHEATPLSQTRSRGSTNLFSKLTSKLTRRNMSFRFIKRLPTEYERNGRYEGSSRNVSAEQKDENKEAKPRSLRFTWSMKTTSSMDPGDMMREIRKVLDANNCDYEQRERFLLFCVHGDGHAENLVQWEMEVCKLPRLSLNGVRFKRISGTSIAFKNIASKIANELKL

[10] = target: Serine/threonine-protein kinase pim-1 (Homo sapiens) (UniProt P11309); experiment: Inhibition of human PIM1 at 10 uM relative to control
Sequence of Serine/threonine-protein kinase pim-1 (Homo sapiens) (P11309 whole entry, looked up): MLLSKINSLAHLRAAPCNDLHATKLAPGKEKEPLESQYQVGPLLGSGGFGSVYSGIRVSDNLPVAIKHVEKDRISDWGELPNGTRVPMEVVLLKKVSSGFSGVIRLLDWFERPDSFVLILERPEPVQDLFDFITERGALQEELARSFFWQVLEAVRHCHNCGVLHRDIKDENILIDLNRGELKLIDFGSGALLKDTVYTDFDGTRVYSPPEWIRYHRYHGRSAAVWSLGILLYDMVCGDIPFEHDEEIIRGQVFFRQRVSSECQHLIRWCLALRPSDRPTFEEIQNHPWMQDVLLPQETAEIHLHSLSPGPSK

[11] = target: Cyclin-dependent kinase 2/cyclin E1 (Homo sapiens, UniProt P24941); experiment: Inhibition of human CDK2/Cyclin E; format: protein-complex assay
[12] = target: Tyrosine-protein kinase JAK3 (Homo sapiens, UniProt P52333); experiment: Inhibition of human JAK3
[13] = target: 3-phosphoinositide-dependent protein kinase 1 (Homo sapiens) (UniProt O15530); experiment: Inhibition of human PDPK1 at 10 uM relative to control
Sequence of 3-phosphoinositide-dependent protein kinase 1 (Homo sapiens) (O15530 whole entry, the tested form may be a part): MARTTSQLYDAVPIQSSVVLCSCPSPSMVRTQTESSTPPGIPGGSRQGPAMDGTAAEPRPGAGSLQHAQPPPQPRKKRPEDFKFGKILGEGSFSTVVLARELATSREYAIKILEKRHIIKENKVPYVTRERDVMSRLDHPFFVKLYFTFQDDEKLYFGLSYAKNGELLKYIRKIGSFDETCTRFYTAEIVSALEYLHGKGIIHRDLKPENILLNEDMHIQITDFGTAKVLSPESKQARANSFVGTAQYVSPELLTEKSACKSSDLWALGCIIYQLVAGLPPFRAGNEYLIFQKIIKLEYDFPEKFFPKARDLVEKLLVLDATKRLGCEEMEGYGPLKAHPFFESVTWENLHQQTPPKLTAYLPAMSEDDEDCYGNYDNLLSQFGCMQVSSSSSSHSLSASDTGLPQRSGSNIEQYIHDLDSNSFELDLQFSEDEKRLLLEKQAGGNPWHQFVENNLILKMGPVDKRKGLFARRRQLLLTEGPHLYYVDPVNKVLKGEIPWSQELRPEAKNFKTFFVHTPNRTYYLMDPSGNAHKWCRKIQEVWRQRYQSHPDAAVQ

[14] = Volume of distribution at steady state in human at 0.9 to 455.8 mg, iv administered for 3 hrs via infusion by LC-MS/MS analysis; format: ADME, organism-based; conditions: in vivo, dose 0.9-455.8 mg
Method in brief: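 Healthy male volunteers (18–36 years) in a randomized, double-blind, placebo-controlled single ascending-dose study received a 3-h i.v. infusion. Plasma drug levels were measured by protein precipitation then LC-MS/MS (LLOQ 0.005 μm). Non-compartmental pharmacokinetic analysis was used; median (range) across dose levels reported.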

Rattus norvegicus [15] = experiment: as §1, with “as” for “as basal”, “infusion rate required to maintain euglycemia” for “level”, “measured during clamp 2” for “by colorimetry”, “138” for “8.1”, “4 umol/min/kg)” for “0.7 mM)”; format: functional; conditions: time 30 min, 0.5 h; method in brief: as §2
[16] = target: Mitogen-activated protein kinase 1 (Mus musculus) (UniProt P63085); experiment: Inhibition of mouse MAPK1 at 10 uM relative to control
Sequence of Mitogen-activated protein kinase 1 (Mus musculus) (P63085 whole entry): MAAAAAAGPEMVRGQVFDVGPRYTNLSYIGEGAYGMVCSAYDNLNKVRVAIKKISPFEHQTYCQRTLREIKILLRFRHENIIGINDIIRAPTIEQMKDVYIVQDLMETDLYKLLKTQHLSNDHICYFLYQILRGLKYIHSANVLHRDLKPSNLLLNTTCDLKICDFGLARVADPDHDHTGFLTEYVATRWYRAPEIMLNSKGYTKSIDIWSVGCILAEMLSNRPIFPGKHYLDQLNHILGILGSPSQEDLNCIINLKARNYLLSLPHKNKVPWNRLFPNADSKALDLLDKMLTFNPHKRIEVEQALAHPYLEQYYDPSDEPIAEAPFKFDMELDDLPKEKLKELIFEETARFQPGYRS

[17] = Toxicity in Sprague-Dawley rat assessed as change in heart rate at 1000 ug/kg, iv for 2 mins followed by 50 ug/kg/min, iv for 28 mins; format: organism-based; conditions: in vivo, 1 mg/kg, 0.5 h, time 30 min
Method in brief: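 Overnight-fasted anesthetized rats got three consecutive escalating i.v. doses over 30 min each (n = 4/group). Heart rate and blood pressure were followed alongside end-of-interval blood samples for plasma drug exposure, glucose and insulin (relative HOMA index experiments).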

[18] = target: Inhibitor of nuclear factor kappa-B kinase subunit beta (Homo sapiens) (UniProt O14920); experiment: Inhibition of human IKKb at 10 uM relative to control
Sequence of Inhibitor of nuclear factor kappa-B kinase subunit beta (Homo sapiens) (O14920 whole entry): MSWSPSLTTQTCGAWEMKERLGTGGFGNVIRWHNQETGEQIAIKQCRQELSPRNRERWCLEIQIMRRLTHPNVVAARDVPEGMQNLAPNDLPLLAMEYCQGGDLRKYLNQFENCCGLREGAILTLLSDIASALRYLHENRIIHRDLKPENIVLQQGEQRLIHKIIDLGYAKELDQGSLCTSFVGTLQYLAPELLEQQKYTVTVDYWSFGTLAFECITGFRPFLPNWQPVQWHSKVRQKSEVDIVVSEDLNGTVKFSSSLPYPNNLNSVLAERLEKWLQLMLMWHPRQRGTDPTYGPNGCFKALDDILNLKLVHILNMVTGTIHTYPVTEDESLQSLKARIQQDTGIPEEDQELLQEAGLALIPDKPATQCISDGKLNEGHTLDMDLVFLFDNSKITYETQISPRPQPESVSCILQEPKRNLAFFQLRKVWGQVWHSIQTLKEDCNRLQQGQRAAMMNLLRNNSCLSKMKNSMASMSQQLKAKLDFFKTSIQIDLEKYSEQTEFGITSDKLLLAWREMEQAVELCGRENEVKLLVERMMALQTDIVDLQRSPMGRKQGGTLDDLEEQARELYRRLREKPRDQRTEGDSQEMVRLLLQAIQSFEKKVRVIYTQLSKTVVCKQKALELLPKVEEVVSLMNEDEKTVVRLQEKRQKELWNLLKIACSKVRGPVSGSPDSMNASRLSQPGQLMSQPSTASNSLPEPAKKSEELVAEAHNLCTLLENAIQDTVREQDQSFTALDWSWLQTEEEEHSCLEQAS

[19] = target: Mitogen-activated protein kinase 14 (Homo sapiens, UniProt Q16539); experiment: Inhibition of human p38a
Canis familiaris = experiment: Antithrombotic activity in Beagle dog model of arterial thrombosis and bleeding assessed as blood loss at 0.005 to 0.24 ug/kg/min, iv via bolus for 29 mins and measured for 15 mins; format: functional, organism-based; conditions: Canis lupus familiaris
Method in brief: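 Modified Folts' model of thrombosis in a damaged, stenosed femoral artery of anesthetized dogs. Animals first received saline vehicle. Consecutive i.v. doses then followed, each given over a 30-min period as a bolus (0.03–1.3 μg kg−1) plus an infusion (0.005–0.24 μg kg min−1). Read-outs were cyclic flow reductions, expressed as % restoration of blood flow, plus bleeding time, blood loss and plasma drug exposure. Mean ± SEM, n = 6.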

[20] = target: Lymphokine-activated killer T-cell-originated protein kinase (Homo sapiens) (UniProt Q96KB5); experiment: Inhibition of human PBK at 10 uM relative to control
[21] = target: Serine/threonine-protein kinase pim-3 (Homo sapiens) (UniProt Q86V86); experiment: Inhibition of human PIM3 at 10 uM relative to control
Rattus norvegicus [22] = experiment: Insulin sensitizing activity in Sprague-Dawley rat hyperinsulinemic-euglycemic glucose clamp model assessed as human insulin level during infusion of human insulin at 1000 ug/kg/min, iv for 2 mins followed by 50 ug/kg/min, iv for 28 mins measured during clamp 1 (reference value: 1.7 +/- 0.1 nM); format: functional; conditions: time 30 min, 0.5 h; method in brief: as §2
[23] = Inhibition of PI3Kbeta in Beagle dog whole blood assessed as reduction in ADP-induced thrombus formation at 1 uM relative to control; conditions: Canis lupus familiaris, condition thrombotic disease
[24] = target: Serine/threonine-protein kinase PLK1 (Homo sapiens, UniProt P53350); experiment: Inhibition of human PLK
Sequence of Serine/threonine-protein kinase PLK1 (P53350 whole entry): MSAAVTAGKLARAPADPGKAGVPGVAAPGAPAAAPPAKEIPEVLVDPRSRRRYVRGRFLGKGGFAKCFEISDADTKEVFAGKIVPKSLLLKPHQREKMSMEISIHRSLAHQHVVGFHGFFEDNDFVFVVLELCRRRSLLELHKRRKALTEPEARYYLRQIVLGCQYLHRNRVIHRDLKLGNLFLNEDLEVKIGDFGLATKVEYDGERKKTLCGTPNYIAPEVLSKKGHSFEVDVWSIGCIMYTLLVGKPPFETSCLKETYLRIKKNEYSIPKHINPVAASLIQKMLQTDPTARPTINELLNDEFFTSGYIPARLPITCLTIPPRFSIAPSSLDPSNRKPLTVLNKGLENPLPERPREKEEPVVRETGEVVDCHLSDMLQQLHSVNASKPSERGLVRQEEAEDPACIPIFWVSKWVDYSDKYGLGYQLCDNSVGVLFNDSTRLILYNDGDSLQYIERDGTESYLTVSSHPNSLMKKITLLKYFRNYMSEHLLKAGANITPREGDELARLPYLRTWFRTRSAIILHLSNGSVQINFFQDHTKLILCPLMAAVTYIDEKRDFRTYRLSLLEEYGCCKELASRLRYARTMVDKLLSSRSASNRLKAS

[25] = Toxicity in Sprague-Dawley rat hyperinsulinemic-euglycemic glucose clamp model assessed as increase in blood pressure at 1000 ug/kg/min, iv for 2 mins followed by 50 ug/kg/min, iv for 28 mins; format: organism-based; conditions: in vivo, 0.5 h, time 30 min
Method in brief: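 Anesthetized rats underwent two consecutive hyperinsulinemic–euglycemic clamps with human insulin infusion: a baseline Clamp1, then Clamp2 with vehicle or AZD6482 i.v. (n = 4–5/group). Blood pressure and heart rate were followed during control periods and after drug administration. Steady-state glucose infusion rate maintained euglycemia.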

Cc1cc([C@@H](C)Nc2ccccc2C(=O)O)c2nc(N3CCOCC3)cc(=O)n2c1 [AZD-6482]
inhibition [1]: 11% | inhibition [2]: 2.5% | IC50 [3]: 90 µM | Activity [4]: Non-Toxic | inhibition [5]: 14% | inhibition [6]: 11% | clearance [7]: 1180 mL/min | Activity (Rattus norvegicus [8]): 7.6 mM | inhibition [9]: -7.3% | inhibition [10]: 24% | IC50 [11]: > 1000 µM | IC50 [12]: > 201 µM | inhibition [13]: 16% | Vd [14]: 48 L | Activity (Rattus norvegicus [15]): 107 µmol/min/kg | inhibition [16]: 3.6% | Activity [17]: Non-Toxic | inhibition [18]: -8.9% | IC50 [19]: > 671 µM | Activity (Canis familiaris): inactive | inhibition [20]: 6.9% | inhibition [21]: -5.9% | Activity (Rattus norvegicus [22]): 1.8 nM | inhibition at 1 µM [23]: > 80% | IC50 [24]: 84 µM | Activity [25]: 6 mmHg
